This is a sample that favours compounds with a hit; in the whole collection about 3.7% have one here.
KCNQ1 pot – potentiates or activates the human KCNQ1 potassium channel; P51787; CHO-K1 KCNQ1, thallium flux FluxOR fluorescence; hits give high values; B-score at 10 µM; 310,000 tested, 0.35% active;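 active = fluorescence ratio B-score, a plate-corrected score, at least three library SD, with initial intensity B-score within 5 SD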
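assay system = CHO-K1 cells stably expressing KCNQ1 | medium = assay buffer, equal DMSO in all wells | timing = 37 °C overnight plating, 90-min dark dye load, 20-min compound pretreatment | measured by = kinetic FluxOR thallium fluorescence, 10-s 1-Hz baseline, 110-s post-stimulus read | measure = fluorescence change relative to baseline, converted to B score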
KCNK9 inh – human KCNK9 channel inhibition; HEK293 KCNK9, FluxOR thallium flux fluorescence; hits give low values; B-score at 10 µM; 310,000 tested, 1.2% active;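 active = ratio B-score over 3 SD below the library mean, with starting fluorescence within 5 SD of its mean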;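 also: negative B-score means less thallium flux so channel inhibition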
hERG rescue – compounds protecting human hERG from proarrhythmic drug block; activation (rescue from dofetilide block), less the hit threshold, % at 10 µM; CHO-hERG, FluxOR thallium flux, dofetilide IC70 present; Q12809; 310,000 tested, 0.51% active;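 active = activation above the mean of controls blocked by dofetilide plus 5 SD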;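 also: thallium influx through hERG after potassium depolarization seen as dye fluorescence rise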
Kir21 inh – blocks the mouse Kir2.1 inward-rectifier potassium channel; P35561; 310,000 tested, 0.85% active; HEK293-Kir2.1, FluxOR thallium flux fluorescence; hits give low values; AID 1672; B-score at 10 µM;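 active = fluorescence ratio B-score at or below minus 3 SD of library scores, with starting-brightness B-score within 2 SD, cut at about -4.2 in these data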;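 also: channel flux triggered by added potassium and thallium sulfate stimulus; B-score of peak minus minimum fluorescence over baseline after thallium stimulus; more negative B-score means stronger Kir2.1 block with less thallium influx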
KCNQ1 inh – inhibitors of human KCNQ1 potassium channel | 310,000 tested, 1.3% active | CHO-K1 KCNQ1, FluxOR thallium flux fluorescence; hits give high values | P51787 | AID 2642 | B-score at 10 µM;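 active = compounds whose thallium flux B-score, printed positive for inhibition, exceeds three library SD while starting fluorescence stays within three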;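 also: channel opened by potassium depolarization with thallium stimulus after 20 min compound exposure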
KCNK3 inh – human KCNK3 channel inhibition, primary screen. O14649. CHO-KCNK3 thallium flux, FluxOR fluorescence; hits give low values. B-score at 10 µM. 340,000 tested, 0.84% active. AID 602410;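 active = B-score under library mean minus 4 SD, starting fluorescence ratio at most library mean plus 5 SD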;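 also: more negative B-score means stronger inhibition of thallium flux through KCNK3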
Target sequence (O14649 whole entry, looked up): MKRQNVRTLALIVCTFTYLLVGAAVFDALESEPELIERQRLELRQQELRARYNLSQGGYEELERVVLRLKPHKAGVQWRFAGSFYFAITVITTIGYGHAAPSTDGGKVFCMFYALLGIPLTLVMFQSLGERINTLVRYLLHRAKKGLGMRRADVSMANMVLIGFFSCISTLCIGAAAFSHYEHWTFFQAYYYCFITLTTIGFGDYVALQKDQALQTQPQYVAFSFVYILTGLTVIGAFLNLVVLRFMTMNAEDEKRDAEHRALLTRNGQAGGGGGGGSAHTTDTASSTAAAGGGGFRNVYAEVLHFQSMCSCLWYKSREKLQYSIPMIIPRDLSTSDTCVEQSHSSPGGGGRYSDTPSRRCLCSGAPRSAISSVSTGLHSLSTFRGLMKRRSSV
KCNQ1 inh valid – human KCNQ1 channel inhibition, validation assay; shares compounds with KCNQ1 inh; KCNQ1 cell line, FluxOR thallium flux fluorescence; inhibition, % at 10 µM; 1,600 tested, 93% active;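 active = primary screen active, with duplicate mean exceeding buffer control mean plus 3 SD of buffer wells, cut at about 28% in these data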;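 also: 0% = buffer control ratio and 100% = XE991 inhibitor control ratio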
CHO Tl flux – activity in parental CHO cells lacking KCNQ1. shares compounds with KCNQ1 inh. fluorescence ratio (Tl flux) at 10 µM. 1,600 tested, 21% active. parental CHO-K1, FluxOR thallium flux fluorescence ratio; hits give low values; zero means no signal rise above baseline;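 active = mean of duplicate thallium-flux fluorescence ratios in parental host cells more than 5 SD below the buffer control mean, cut at about 0.38 in these data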;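 also: ratio is peak minus minimum fluorescence divided by baseline fluorescence; actives read low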
KCNQ1 APC inh – human KCNQ1 inhibition validated by electrophysiology | shares compounds with KCNQ1 inh | KCNQ1-CHO cells, automated patch clamp current | calls only at 10 µM | 490 tested, 20% active;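 active = KCNQ1 current drop exceeding 3 SD of negative control wells, seen in both duplicate runs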;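 also: steady state current during a 2 s step from -80 to +40 mV; negative values mean current inhibition and positive values mean potentiation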
KCNQ2 spec – rat KCNQ2 inhibition in KCNQ1 inhibitor specificity screen; shares compounds with KCNQ1 inh; KCNQ2 cells, FluxOR thallium flux fluorescence; inhibition, % at 10 µM; 1,600 tested, 71% active; AID 651746;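 active = mean percent inhibition of the KCNQ2 thallium signal more than 5 SD above the buffer-only control wells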;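 also: KCNQ2 expressed in CHO cells; 0% = buffer control wells and 100% = XE-991 inhibitor control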
KCNQ1 KCNE1 spec – KCNQ1 inhibitor that also blocks human KCNQ1/KCNE1 channel; shares compounds with KCNQ1 inh; AID 652147; 1,600 tested, 77% active; inhibition, % at 10 µM; KCNQ1/KCNE1 cells, FluxOR thallium flux fluorescence;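 active = mean percent inhibition of duplicate wells above the buffer-only control mean plus 3 SD of those controls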;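 also: 0% = buffer only wells and 100% = XE-991 inhibitor control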
KCNK9 block conf – human KCNK9 inhibitor confirmation. shares compounds with KCNK9 inh. HEK293 KCNK9 cells, FluxOR thallium flux fluorescence. inhibition, % at 10 µM. 4,900 tested, 43% active. AID 492992;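 active = thallium signal inhibited by more than 5 SD of the compound-free buffer control wells, on both duplicate plates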;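 also: 0% = assay buffer control wells without compound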
Kir21 sel – tests whether KCNK9 modulators also affect mouse Kir2.1; shares compounds with KCNK9 inh; Kir2.1 cells, FluxOR thallium flux fluorescence; inhibition, % at 10 µM; 4,900 tested, 4% active;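 active = thallium signal drop more than 5 SD beyond the mean of the no-compound control wells, seen in both duplicate plates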;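 also: signal is fluorescence rise after thallium addition divided by baseline fluorescence; plate controls were assay buffer only for no effect and full block by chlorpromazine control for full effect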
KCNK9 uninduced – second counter-screen for KCNK9 modulators: effect in non-induced cells. inhibition, % at 10 µM. shares compounds with KCNK9 inh. AID 492997. 4,900 tested, 40% active. non-induced KCNK9-HEK293, FluxOR thallium flux;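 active = thallium signal drop beyond 5 SD of the untreated control mean, on both duplicate plates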;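 also: plate controls were buffer only IC0 wells for no effect and SID17386958 at its maximal inhibitory level for full effect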
KCNK3 confirm – confirmation of human KCNK3 two-pore domain potassium channel inhibitors; 2,400 tested, 99% active; AID 651638; CHO-KCNK3 thallium flux, FluxOR fluorescence; 0% buffer, 100% carvedilol maximal block; ratio percent of control, % at 10 µM; shares compounds with KCNK3 inh;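 active = ratio percent of control, averaged over triplicates, above buffer control mean plus 5 SD, cut at about 64% in these data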;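 also: ratio is the fluorescence rise from min to max over baseline after thallium stimulus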
KCNK3 uninduced – counter-screen for KCNK3 inhibitors: effect in non-induced cells; 2,400 tested, 40% active; shares compounds with KCNK3 inh; non-induced KCNK3 parental cells, FluxOR thallium flux; hits give low values; thallium flux ratio (lower = more inhibition) at 10 µM;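 active = thallium flux ratio, averaged over three wells, more than 5 SD below the buffer control mean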;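 also: host cells are CHO cells without KCNK3 induction; ratio is peak minus trough fluorescence over baseline then normalized to buffer controls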
Starred values were filed as active, the others as inactive; i = inactive; . = not tested or not shown; + = active, no number.

SMILES	KCNQ1 pot	KCNK9 inh	hERG rescue	Kir21 inh	KCNQ1 inh	KCNK3 inh	KCNQ1 inh valid	CHO Tl flux	KCNQ2 spec	KCNQ1 KCNE1 spec	KCNK3 confirm	KCNK3 uninduced	others
O=C(Nc1cccnc1)c1cc(-c2ccc(Br)cc2)nc2ccccc12	i	-9.7*	-18.4	-0.16	8*	-15.4*	142.5*	0.25*	139.3%*	+	143.0*	i	KCNK9 block conf=33.0%*;Kir21 sel=i;KCNK9 uninduced=i
CC1=Nc2ccccc2/C1=C/c1sc(=S)n(-c2cccc(C(=O)O)c2)c1O	i	i	4.0	-6.31	15*	-11.4*	105.5*	0.342*	i	i	145.3*	0.114*
O=S(=O)(c1cccc(F)c1)N1CCN(Cc2ccc3c(c2)OCO3)CC1	i	i	-10.4	1.67	i	i	.	.	.	.	.	.	KCNK9 block conf=i;Kir21 sel=i;KCNK9 uninduced=i
CCOc1ccc(NC(=S)Nc2cc(OC)c(Cl)cc2OC)cc1	i	i	-8.0	0.48	i	i	.	.	.	.	.	.
Cc1cc(Cl)ccc1C(=O)C1CCCN(C(=O)c2cnn(C(C)C)c2)C1 (stereo unspecified)	i	i	-5.2	-1.77	i	i	.	.	.	.	.	.	KCNK9 block conf=i;Kir21 sel=i;KCNK9 uninduced=i
O=C(Nc1cc(S(=O)(=O)N2CCCCCC2)ccc1OCC(F)(F)F)c1ccc(=O)[nH]c1	.	.	.	.	.	i	.	.	.	.	.	.
CC1CCCC(N2C(=O)NC(NC(=O)c3ccco3)(C(F)(F)F)C2=O)C1C (stereo unspecified)	i	i	-7.3	-0.01	i	i	.	.	.	.	.	.
O=[N+]([O-])c1ccc(SCc2ccco2)cc1N1CCOCC1	i	i	-0.5	-2.78	i	i	.	.	.	.	.	.	KCNK9 block conf=i;Kir21 sel=i;KCNK9 uninduced=i
Cc1ccc2c(CN(C)Cc3ccc(OC(F)F)cc3)cc(=O)oc2c1C	i	i	-20.8	0.56	11*	-10.2*	127.5*	0.466	101.3%*	135.0%*	126.3*	0.149*	KCNQ1 APC inh=i
C#Cc1ccc([C@H]2C=C(C(=O)N3CCN(Cc4ccccc4)CC3)O[C@@H](OCc3ccc(CO)cc3)C2)cc1	i	i	-8.9	-0.74	i	i	.	.	.	.	.	.	KCNK9 block conf=i;Kir21 sel=i;KCNK9 uninduced=i
CCOC(=O)C1NC(=O)CC1c1ccccc1 (stereo unspecified)	i	i	-8.7	-0.47	i	i	.	.	.	.	.	.
Cc1cc(-c2ccc(C)c(S(=O)(=O)N3CCN(c4ccccn4)CC3)c2)on1	i	i	-7.1	0.36	i	i	.	.	.	.	.	.
Cc1cc(SCC(=O)c2ccc(O)c(O)c2)nc2ccccc12	i	i	-17.0	-1	9*	-9.44*	99.5*	0.47	i	116.0%*	120.3*	0.142*	KCNQ1 APC inh=i
CC(C)OC(=O)/C(=C\c1cccnc1)NC(=O)c1ccccc1	i	i	-4.6	-0.15	i	i	.	.	.	.	.	.

Compound activity from PubChem.
